# Most compounds without a hit are left out; they make up all but 3% or so of the library.
# UBC13 polyUb: inhibitors of human UBC13 polyubiquitin chain formation. P61088. TR-FRET. inhibition, % at 20 µM. hit rate 0.47% among 330,000. AID 485273; in the data active means inhibition above about 45%, passing the limit was not always enough
# Target sequence (P61088 whole entry, looked up): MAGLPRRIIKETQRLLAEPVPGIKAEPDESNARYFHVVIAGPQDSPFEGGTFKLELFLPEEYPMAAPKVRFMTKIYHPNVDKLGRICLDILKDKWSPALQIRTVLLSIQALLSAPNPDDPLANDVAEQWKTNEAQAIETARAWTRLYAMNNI
# SENP6 block: blocks the human protease SENP6. Recombinant SENP6 catalytic domain, aminoluciferin luminescence. AID 2599. Q9GZR1. inhibition, % at 10 µM. hit rate 1.8% among 330,000;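 active means inhibition above about 50% at the single tested dose, limit read from the data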;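 further: plate controls were DMSO wells with enzyme for no effect and DMSO wells lacking enzyme for full effect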
# Apaf1 inhib: inhibitors of human Apaf-1 apoptosome | O14727 | reconstituted apoptosome caspase-3 activity, DEVD-Rh110 fluorescence | inhibition, % at 20 µM | hit rate 0.71% among 330,000; active means inhibition of at least 40% at 20 µM;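 further: plate controls were DMSO wells for no effect and DEVD-CHO caspase inhibitor wells for full effect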
#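 Medium: Hepes buffer, pH 7.5 / System: biochemical Apaf-1 apoptosome reconstitution / Measured by: Rh110 fluorescence, excitation 480 nm, emission 540 nm / Times: compound with Apaf-1, dATP, procaspase-3 30 min, then 50 min reaction, room temperature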
# SENP8 block-1: blocks the human protease SENP8. hit rate 1.2% among 330,000. purified SENP8, Z-RLRGG-aminoluciferin cleavage, luminescence. Q96LD8. AID 2540. inhibition, % at 10 µM; in the data active means inhibition above about 50%
# Target sequence (Q96LD8 whole entry, looked up): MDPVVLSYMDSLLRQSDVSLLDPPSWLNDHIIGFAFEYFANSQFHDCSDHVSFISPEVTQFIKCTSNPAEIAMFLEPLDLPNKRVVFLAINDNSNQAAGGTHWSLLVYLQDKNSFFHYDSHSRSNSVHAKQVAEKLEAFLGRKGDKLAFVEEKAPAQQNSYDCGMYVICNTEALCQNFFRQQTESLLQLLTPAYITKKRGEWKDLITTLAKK
# SENP8 block-2: blocks human SENP8 cleavage of Nedd8 substrate | recombinant SENP8, Nedd8 substrate fluorescence | hit rate 0.64% among 360,000 | inhibition, % at 20 µM | Q96LD8 | AID 602440; in the data active means inhibition mostly above about 40%, no sharp cut-off; inactive means mostly below about 27%
# SENP7 block: SENP7 protease inhibition. Q9BQF6. recombinant SENP7, Z-RLRGG-aminoluciferin luminescence, 40 min. inhibition, % at 5 µM. hit rate 1.5% among 330,000. AID 434973;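 active means inhibition above about 50% at the single test dose, limit read from the data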;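 further: plate controls were DMSO with enzyme for no effect and no enzyme buffer wells for full effect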
# Casp3 counter: inhibits human caspase-3 in UBC13 counter-screen; AID 488856; inhibition, % at 20 µM; hit rate 4% among 1,400; shares compounds with UBC13 polyUb; Recombinant caspase-3, Caspase-Glo 3/7 luminescence, 60 min;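 active means mean inhibition across replicates above about 26%, limit read from the data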;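 further: plate controls were DMSO with caspase-3 for no effect and DMSO wells lacking enzyme for full effect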
# Target sequence (P42574 whole entry, looked up): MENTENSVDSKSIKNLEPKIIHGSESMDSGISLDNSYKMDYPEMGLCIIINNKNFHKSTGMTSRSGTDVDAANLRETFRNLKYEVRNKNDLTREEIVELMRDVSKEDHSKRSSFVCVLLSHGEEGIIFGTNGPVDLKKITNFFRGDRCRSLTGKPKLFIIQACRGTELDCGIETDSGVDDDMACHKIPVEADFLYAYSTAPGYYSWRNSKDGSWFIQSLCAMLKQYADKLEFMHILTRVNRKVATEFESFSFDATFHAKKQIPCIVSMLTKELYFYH
# UBC13 conf: confirmation of human UBC13 polyubiquitin inhibitors; AID 488859; hit rate 68% among 1,400; shares compounds with UBC13 polyUb; UBC13 polyubiquitination, TR-FRET, biochemical; inhibition, % at 10 µM; in the data active means inhibition above about 45%
# Apaf-1 inh conf: Apaf-1 inhibition, single-dose confirmed; shares compounds with Apaf1 inhib; reconstituted apoptosome, caspase-3 DEVD-Rh110 fluorescence; AID 504614; hit rate 25% among 1,800; inhibition, % at 20 µM;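 active means mean inhibition of at least 40% at 20 µM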;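 further: plate controls were DMSO wells for no effect and DEVD-CHO caspase inhibitor control wells for full effect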
# Rh110 interf inh: counter-screen for Apaf-1 inhibitors: fluorescence interference; shares compounds with Apaf1 inhib; Rh110 fluorescence interference, quenched caspase reaction; activation (fluorescence interference), % at 20 µM; 1,800 tested, under 10 active; AID 504615;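 active means signal rise of 40% or more at 20 µM, treated as a fluorescence artifact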
# Fluor interf inh: counter-screen for Apaf-1 inhibitors: fluorescence interference, dose response. shares compounds with Apaf1 inhib. 460 tested, under 10 active. IC50, µM. fluorescence interference counterscreen, Apaf-1 assay format. AID 588538; call rule not given here
# * marks the source's active call; other numbers are inactive results; / = no result given.
SMILES,UBC13 polyUb,SENP6 block,Apaf1 inhib,SENP8 block-1,SENP8 block-2,SENP7 block,Casp3 counter,UBC13 conf,Apaf-1 inh conf,Rh110 interf inh,others
CCOc1ccc(NC(=O)CN(c2ccc(OC)cc2)S(C)(=O)=O)cc1,-5,-3,-10,-1,28,1,/,/,/,/,
COc1ccc(S(=O)(=O)N2CCN(c3ccc4nnc(-c5ccc(F)cc5)n4n3)CC2)cc1,46*,-7,51*,1,-31,-4,3,30,47*,0,Fluor interf inh=>100
COc1ccccc1N1CC(C(=O)Nc2ccc3c(c2)OCO3)CC1=O (centres undefined),2,1,-3,0,1,2,/,/,/,/,
CC[C@@H](C)[C@@H]1CN([C@@H](CN2CCC[C@H]2CN2C(N)=NC[C@H]2C(C)C)C(C)C)C(=N)N1CCCC1CCCC1,53*,-37,40*,-10,21,-11,0,56*,0,-9,
O=C(c1cccs1)N1CCN(c2nc3c(F)cc(F)cc3s2)CC1,2,3,8,-7,2,-1,/,/,/,/,
CCCC(C)C(=O)Nc1ncc(S(=O)(=O)c2ccc([N+](=O)[O-])cc2)s1 (centres undefined),-2,1,17,-1,12,-8,/,/,/,/,
COC(=O)C1=C(C)N(Cc2ccccc2)C(=NCC(C)C)N[C@H]1c1cccc(F)c1,51*,-25,44*,-8,9,0,-4,40,5,-1,
O=S(=O)(Nc1ccon1)c1ccc(Br)s1,-8,-12,-4,0,-16,-7,/,/,/,/,
COC(=O)C1=C(C)N(Cc2ccccc2)C(=NCCc2ccccn2)N[C@H]1c1cccc(C(F)(F)F)c1,52*,-7,48*,-14,-4,-7,2,58*,12,0,
CC(C)C[C@@H]1CN=C(N)N1C[C@@H]1CCCN1C[C@H](C)N1C[C@@H](Cc2ccccc2)N(CCCC2CCCC2)C1=N,61*,19,55*,2,20,-1,-5,64*,5,2,
CCCCCCn1c(=O)n2n(c1=O)C[C@]1(OC(=O)NCc3ccccc3)CN(S(=O)(=O)c3ccc(C)cc3)C[C@]1(O)C2,/,/,/,/,1,/,/,/,/,/,
COc1ccc(/C=N/N2CCN(c3ccc(Cl)cc3)CC2)cc1O,10,0,-5,-4,18,-6,/,/,/,/,
CCN1CCc2c(sc(N)c2C#N)C1,-27,1,23,5,-427,7,/,/,/,/,
O/C(=C\c1nc2ccccc2nc1/C=C(\O)c1ccccc1)c1ccccc1,-87,9,16,3,-412,1,/,/,/,/,
CCCCCCNC(=O)N[C@@H](C(=O)NCCC[C@H]1CN2C(=NC[C@@H]2Cc2ccccc2)N1CCc1cccc(OC)c1)C(C)C,57*,-1,54*,5,/,3,2,61*,21,14,
C#CCOCCOCCOCCNc1nc(N2CCN(C(=O)[C@H](CCCCN)n3cc(CN)nn3)CC2)nc(N2CCN(C(=O)[C@H](CCCCN)n3cc([C@@H](N)[C@H](C)CC)nn3)CC2)n1,109*,-23,40*,-10,19,-13,-2,108*,6,-1,
O=C(NCC1CCCO1)c1coc2nc3ccccc3nc12 (centres undefined),-1,7,5,10,-495,8,/,/,/,/,
COc1cccc(C2Nc3ccccc3NC3=C2C(=O)CC(C)(C)C3)c1 (centres undefined),4,9,-4,-7,-281,-2,/,/,/,/,
CCCc1ccc(C(=O)NNC(=O)c2ccc(Br)cc2)cc1,-8,-8,0,8,18,2,/,/,/,/,
CCN(CC)S(=O)(=O)c1cccc(-c2nc3n(n2)Cc2ccccc2-3)c1,1,-13,-11,-18,25,8,/,/,/,/,
O=C(CSc1ncn[nH]1)NCCc1ccc(Cl)cc1,-5,2,-8,2,-6,-5,/,/,/,/,
COc1ccccc1N(CC(=O)NC(C)(C)C)C(=O)c1ccc(Cl)nc1,1,2,1,2,8,4,/,/,/,/,
CCOCCCNS(=O)(=O)c1ccccc1,-3,-12,-6,-10,13,-1,/,/,/,/,
CCOc1ccc(NC(=O)c2ccc(OC)cc2)cc1,6,-41,2,-7,24,7,/,/,/,/,
CCN(CC)c1ccc(N=C2C(=O)Nc3ccccc32)cc1,-20,16,47*,2,30,8,/,/,15,1,
CC(C)C[C@H](NC(=O)c1nc[nH]c1C(=O)N[C@@H](CCCCN)C(=O)OC(C)(C)C)C(=O)OC(C)(C)C,53*,0,43*,-3,9,-1,0,53*,10,7,
